proCasp7 act: counter-screen: procaspase-7 (human) activation | activation, % at 8.5 µM | recombinant procaspase-7, Ac-DEVD-pNA absorbance 405 nm; D23A/D198A/D206A triple mutant, cannot self-cleave; scale: DMSO 0, 5 µM enzyme 100 | 330,000 tested, 0.093% active;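 active = percent activation above the screen-wide mean plus 3 SD, cut at about 25% in these data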
Target sequence (P55210 whole entry D23A/D198A/D206A): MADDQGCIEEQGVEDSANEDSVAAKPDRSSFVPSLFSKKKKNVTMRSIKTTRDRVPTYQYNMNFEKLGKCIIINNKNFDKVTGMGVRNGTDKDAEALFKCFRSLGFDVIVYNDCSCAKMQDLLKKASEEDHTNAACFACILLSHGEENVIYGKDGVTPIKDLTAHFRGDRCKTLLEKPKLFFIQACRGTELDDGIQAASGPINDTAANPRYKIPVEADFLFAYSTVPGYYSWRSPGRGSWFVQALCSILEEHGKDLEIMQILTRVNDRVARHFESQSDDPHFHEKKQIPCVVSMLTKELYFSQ
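buffer or medium = Zinc-free HEPES/NaCl buffer, pH 7.4 | material = Procaspase-7 triple mutant (PC-7 D3A) | input = 2 µM procaspase-7 mutant as dispensed | signal = Epi-absorbance of released pNA at 405 nm, two timepoints | timing = 1 h preincubation, 2 h reaction | replicates = singlicate compound testing | evaluation = % activation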
proCasp3 act: procaspase-3 (human) activation | P42574 | recombinant procaspase-3 D3A, Ac-DEVD-pNA absorbance 405 nm | activation, % at 8.5 µM | 330,000 tested, 0.11% active | AID 463141;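 active = activation above the mean of all tested compounds plus 3 SD, cut at about 21% in these data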;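 also: 0% = DMSO alone and 100% = DMSO wells spiked with extra 5 µM PC-3 D3A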
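Technique: 405 nm absorbance of p-nitroaniline, reads at 0 and 120 min; Test system: Procaspase-3 D3A mutant; Incubation: 1 h enzyme-compound preincubation, then 2 h substrate reaction, 25 °C; Repeats: singlicate, each compound tested once; Benchmarks: low control DMSO wells, high control DMSO plus 5 µM PC-3 D3A.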
proKLK7 act: proKLK7 (human) activation, primary screen; activation, % at 7 µM; purified proKLK7, EDANS-DABCYL substrate fluorescence; 100% is mature enzyme control, 0% vehicle; 370,000 tested, 0.9% active; P49862;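 active = activation above the mean of all tested compounds plus 3 SD, computed per campaign excluding outliers beyond control limits, cut at about 13% in these data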
Target sequence (P49862 whole entry, looked up): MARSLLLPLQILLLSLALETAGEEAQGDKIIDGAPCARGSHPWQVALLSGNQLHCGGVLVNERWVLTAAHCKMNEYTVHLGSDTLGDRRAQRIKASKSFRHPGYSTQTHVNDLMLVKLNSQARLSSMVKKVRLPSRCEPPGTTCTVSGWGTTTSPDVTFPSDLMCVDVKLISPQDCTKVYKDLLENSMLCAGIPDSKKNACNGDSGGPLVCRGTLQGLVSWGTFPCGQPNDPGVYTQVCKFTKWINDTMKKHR
Neddyl block: inhibitors of human cullin neddylation. P61081+Q13564. TR-FRET cullin neddylation, biochemical. calls only at 25 µM. 360,000 tested, 0.58% active. AID 651699; in the data active = inhibition above about 36%
KLK7 act conf: proKLK7 activation, confirmation; shares compounds with proKLK7 act; purified proKLK7, EDANS-DABCYL substrate fluorescence; scaled: vehicle 0, mature enzyme 100; activation, % at 7 µM; 3,200 tested, 68% active; AID 686949;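 active = activation, as change over the incubation, above the mean of all tested compounds plus 3 SD, cut at about 13% in these data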
EDANS-DABCYL int: optically interferes with EDANS-DABCYL signal, flagging KLK7 hits; shares compounds with proKLK7 act; EDANS-DABCYL substrate fluorescence interference, no enzyme, 4 h; solvent 0%, active enzyme control 100%; activation, % at 7 µM; 3,200 tested, 80% active; AID 686952;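 active = activation above the all-compound mean plus 3 SD, ignoring values outside control-based bounds, cut at about 4.8% in these data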;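 also: value is the 4 h activation minus the activation read at time zero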
K7 EDANS ctr: optically interferes with EDANS-DABCYL fluorescence, kallikrein-7 activator counter-screen; shares compounds with proKLK7 act; EDANS-DABCYL peptide fluorescence interference, no enzyme; AID 720493; EC50, µM; 250 tested, 20% active;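 active = compounds that raise the fluorescence signal in this interference counterscreen, with EC50 at or below 10 µM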;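 also: intact quenched peptide substrate alone read at 355 nm excitation and 520 nm emission; signal is fluorescence gain from T0 to T4 after four hours at room temperature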
* = called active by the depositor; i = inactive; . = no result shown; + = active, no number. Most compounds without a hit are left out; they make up all but 1.6% or so of the library.

SMILES	proCasp7 act	proCasp3 act	proKLK7 act	Neddyl block	KLK7 act conf	EDANS-DABCYL int	others
CC1CCCN(CCCNC(=O)c2coc3nc4ccccc4nc23)C1 (stereo not given)	-5	-11	30*	.	50*	76*
COC(=O)c1cc2c(c3c4cc(OC)ccc4n(C(=O)c4ccccc4)c13)C(=O)N(Cc1ccco1)C2	.	.	0	.	.	.
COc1ccc(S(=O)(=O)N2CCCCC2)cc1NS(=O)(=O)c1ccccc1	7	12	0	i	.	.
CCSc1nc2c(c(-c3ccc(C)o3)c1C#N)CCCC2	-3	-12	-1	i	.	.
CCCCCCC(=O)Nc1cc2c(C)cc(=O)oc2cc1C	2	4	0	i	.	.
CCCN1C(=O)c2ccccc2NC1c1ccc(OC)cc1O (stereo not given)	-4	1	19*	.	15*	16*
O=C(NCC1CCCCC1)c1cc2ccccc2cc1O	6	7	-21	+	.	.
COCc1cc(N2CCN(C(=O)OC(C)(C)C)C[C@H]2C)ccc1N1CCN(Cc2ccccc2)[C@H](C)C1	.	.	1	.	.	.
O=C(OCC(=O)N1N=C(c2ccc(Cl)cc2)CC1c1ccco1)c1cccnc1 (stereo not given)	-26	-21	1	i	.	.
CCC[n+]1c2ccccc2cc2ccccc21	-20	-21	77*	i	73*	81*
O=C(CNC(=O)c1ccc(Cl)c([N+](=O)[O-])c1)OCN1C(=O)c2ccccc2C1=O	2	11	1	i	.	.
CN1CCN(c2c(F)cc3c(=O)c(C(=O)O)cn4c3c2OCN4C)CC1	-2	3	60*	.	21*	30*
COc1cc(/C=C/C(=O)c2ccc(O)cc2)ccc1OCC#N	0	3	16*	i	3	4.2*
COc1ccc2c(c1)c1ncn(CCN3CCCC3)c(=O)c1n2C	1	0	24*	.	4	5.9*
O=c1c(-c2cccs2)nc2ccccc2n1C(c1ccccn1)c1nc2ccccc2[nH]1 (stereo not given)	.	.	17*	.	13	14*
COC(=O)[C@]12C[C@H](CC(=O)NCCCCc3ccccc3)C(=O)N(Cc3ccc(Cl)cc3Cl)C1=C[C@H](C(C)(C)C)O[C@@H]2C	.	.	0	.	.	.
CCN(CC)CCCNC(=O)CSc1nnc(-c2ccncc2)n1-c1ccc(OC)cc1	.	.	0	.	.	.
COc1ccc(O)c(C(=O)c2cnn(C(=O)c3ccc(C)cc3)c2)c1	-18	0	4	i	.	.
COc1ccc(NC(=O)N(C)[C@H]2C[C@H]3c4[nH]c5ccccc5c4CCN3C(=O)[C@H]2CO)cc1	.	.	24*	i	3	3
CC(C)CCNC(=O)C1CCN(c2cncnc2)CC1	.	.	-1	.	.	.
O=C(c1ccc(Cn2c(=S)[nH]c3ccc(N4CCOCC4)cc3c2=O)cc1)N1CCC(N2CCCCC2)CC1	3	-7	28*	.	-34	-41
COc1ccc(C2/C(=C(/O)c3ccc(F)cc3)C(=O)C(=O)N2CCCN(C)C)cc1 (stereo not given)	.	.	0	i	.	.
Cc1[nH]c2ccccc2c1/C=N/NC(=O)CNC(=O)c1ccc2c(c1)OCCO2	2	-2	0	i	.	.
Cn1c(CO)nc2cc(N)ccc21	-4	-2	1	i	.	.
CCN1C=C(C(=O)OC)C(c2cccc(C)c2)C(C(=O)OC)=C1	-1	-1	40*	.	-54	-51
SMILES	proCasp7 act	proCasp3 act	proKLK7 act	Neddyl block	KLK7 act conf	EDANS-DABCYL int	others
CC1=NNC(=O)C1C(c1ccccc1)C1C(=O)NN=C1C (stereo not given)	-12	-1	.	.	.	.
CCN(CC)CCNC(=O)c1cc2c(=O)n(C)c3ccccc3c2s1	4	-3	27*	.	-10	-18
COCCNC(=O)c1c(N)n(-c2ccccc2)c2nc3ccccc3nc12	-8	-1	-32	.	.	.
Cc1ccc(C2C=C(c3ccccc3OC(F)F)Nc3ncnn32)cc1 (stereo not given)	-5	-4	18*	.	76*	80*
O=c1[nH]c2cc3c(cc2cc1CN(Cc1ccccc1)Cc1nnnn1Cc1ccco1)OCCO3	.	.	-8	i	.	.
Cc1nn(-c2ccccn2)c2nc(-c3cccs3)cc(C(=O)N3CCOCC3)c12	4	5	23*	.	32*	26*	K7 EDANS ctr=>70
CC(=O)Oc1ccccc1Cn1c(C)c(C(=O)NCCC#N)sc1=O	.	.	0	i	.	.
COc1cc2ccc(=O)oc2cc1OCC(O)C(C)(C)O (stereo not given)	5	7	21*	.	33*	48*
CCCCc1c(-c2ccccc2OC)ncn1Cc1ccccc1C	.	.	1	.	.	.
CC(C)NC(=O)N[C@H]1C[C@@H]2O[C@H](CO)CC[C@@H]2O[C@@H]1CCc1ccc(-c2ccc(F)cc2)cc1	.	.	0	.	.	.
CCn1nc(NC(=O)c2ccco2)c2cc3ccccc3nc21	-18	-14	2	.	.	.
COC(=O)c1cc(-c2ccc(OC)cc2)nc2nc(SC)[nH]c(=O)c12	-1	-1	25*	.	21*	17*	K7 EDANS ctr=>70
COc1ccc(C(=O)N(C)[C@H]2C[C@H]3c4[nH]c5ccccc5c4CCN3C(=O)[C@H]2CO)cc1	.	.	44*	.	51*	57*
CCOC(=O)C1=C(C)NC(C)=C(C(=O)OCC)C1c1ccc(OC)cc1	7	-4	0	.	.	.
CC(=O)Nc1cccc(-c2nc3ccc(NC(C)=O)cc3s2)c1	-9	-3	26*	.	22*	21*
O=c1c2ccccc2n(CC(O)CN2CCCCC2)c2ccccc12 (stereo not given)	-3	-8	34*	.	29*	29*
O=C(O)c1ccc(/C=N/Nc2nc3ccccc3[nH]2)cc1	6	-3	0	i	.	.
CCOC(=O)c1cc(C)[nH]c(=O)c1C#N	13	11	42*	.	65*	74*
Cc1ccc2nc(Cl)c(C3CC(c4cccs4)=NN3C(=O)CCC(=O)O)cc2c1 (stereo not given)	6	0	0	i	.	.
COC(=O)C1=CN(C(C)C)C=C(C(=O)OC)C1c1cccc(OC)c1	0	-1	39*	.	3	-4
CCCCC1CCc2[nH]nc(C(=O)O)c2C1 (stereo not given)	6	-1	0	i	.	.
S=C(Nc1ccc2nsnc2c1)N1CCCCC1	-5	-8	4	i	.	.

Source: PubChem BioAssay (several laboratories)
